Assays:
Format in all cases: functional
[1] = Cytotoxicity against human OVCAR4 cells
In short: (§1)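 Tested in a 60-cell-line human tumor panel screen; the read-out is growth inhibition, reported as GI50 for each cell line.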

CAKI-1 = test: Cytotoxicity against human Caki1 cells; in short: as §1
[2] = Cytotoxicity against human NCI-ADR-RES cells; in short: as §1
HOP-62 = test: Cytotoxicity against human HOP62 cells; in short: as §1
SK-MEL-5 = test: Cytotoxicity against human SK-MEL-5 cells; in short: as §1
SNB-19 = test: Cytotoxicity against human SNB19 cells; in short: as §1
PC-3 = test: Cytotoxicity against human PC3 cells; in short: as §1
[3] = Cytotoxicity against human OVCAR8 cells; in short: as §1
SR = test: Cytotoxicity against human SR cells
In short: (§2)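 Cell line run as part of the 60-cell-line screening panel; growth inhibition was reported as a GI50 for each line.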

SK-OV-3 = test: Cytotoxicity against human SKOV3 cells; in short: as §1
NCI-H460 = test: Cytotoxicity against human NCI-H460 cells; in short: as §1
[4] = Cytotoxicity against human UACC257 cells; in short: as §2
SF-295 = test: Cytotoxicity against human SF295 cells; in short: as §1
BT-549 = test: Cytotoxicity against human BT549 cells; in short: as §1
ACHN = test: Cytotoxicity against human ACHN cells; in short: as §1
TK-10 = test: Cytotoxicity against human TK10 cells; in short: as §2
MDA-MB-435 = test: Cytotoxicity against human MDA-MB-435 cells; in short: as §1
RXF 393 = test: Cytotoxicity against human RXF393 cells; in short: as §1
HCC 2998 = test: Cytotoxicity against human HCC2998 cells; in short: as §1
SK-MEL-2 = test: Cytotoxicity against human SK-MEL-2 cells; in short: as §1
SNB-75 = test: Cytotoxicity against human SNB75 cells; in short: as §2
M14 = test: Cytotoxicity against human M14 cells; in short: as §1
A498 = test: Cytotoxicity against human A498 cells; in short: as §1
HCT-116 = test: Cytotoxicity against human HCT116 cells; in short: as §1
MCF7 = test: Cytotoxicity against human MCF7 cells; in short: as §1
786-0 = test: Cytotoxicity against human 786-0 cells; in short: as §1
NCI-H226 = test: Cytotoxicity against human NCI-H226 cells; in short: as §1
NCI-H322M = test: Cytotoxicity against human NCI-H322M cells; in short: as §1
[5] = Cytotoxicity against human UO31 cells; in short: as §2
SN12C = test: Cytotoxicity against human SN12C cells; in short: as §1
[6] = Cytotoxicity against human OVCAR3 cells; in short: as §1
SF-268 = test: Cytotoxicity against human SF268 cells; in short: as §1
MOLT-4 = test: Cytotoxicity against human MOLT4 cells; in short: as §1
LOX IMVI = test: Cytotoxicity against human LOXIMVI cells; in short: as §1
CCRF-CEM = test: Cytotoxicity against human CCRF-CEM cells
HL-60(TB) = test: Cytotoxicity against human HL-60(TB) cells
In short: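 Tested within the NCI 60-cell-line screen, with GI50 as the read-out. Values are the average of two independent experiments. The lowest concentration tested was 10 nM.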

MDA-MB-231 = test: Cytotoxicity against human MDA-MB-231 cells; in short: as §1
MDA-MB-468 = test: Cytotoxicity against human MDA-MB-468 cells; in short: as §1
A549 = test: Cytotoxicity against human A549 cells; in short: as §1
KM12 = test: Cytotoxicity against human KM12 cells; in short: as §1
HT-29 = test: Cytotoxicity against human HT-29 cells; in short: as §1
[7] = Cytotoxicity against human UACC62 cells; in short: as §2
U-251 = test: Cytotoxicity against human U251 cells; in short: as §2
[8] = read-out: pLC50 (the source's name) (converted)

## COc1cc(/C=C/c2cc(OC)c3cc[nH]c3c2)cc2c1O[C@]1(C)CC[C@@H](O)C(C)(C)[C@H]1C2
[1]; OVCAR-4
  GI50: 871 nM
[1]; OVCAR-4, read-out: pLC50 (the source's name) (converted)
  CC50: > 100000 nM
[1]; OVCAR-4, read-out: pTGI (converted)
  TGI: 26900 nM
CAKI-1
  GI50: 79.4 nM
  LC50: 851 nM
CAKI-1; read-out: pTGI (converted)
  TGI: 269 nM
[2]
  GI50: 2090 nM
[2]; [8]
  CC50: > 100000 nM
[2]; read-out: pTGI (converted)
  TGI: 20000 nM
HOP-62
  GI50: 501 nM
HOP-62; [8]
  CC50: 9550 nM
HOP-62; read-out: pTGI (converted)
  TGI: 2400 nM
SK-MEL-5
  GI50: 178 nM
SK-MEL-5; [8]
  CC50: 708 nM
SK-MEL-5; read-out: pTGI (converted)
  TGI: 355 nM
SNB-19
  GI50: 676 nM
SNB-19; [8]
  CC50: > 100000 nM
SNB-19; read-out: pTGI (converted)
  TGI: 7080 nM
PC-3
  GI50: 191 nM
  LC50: > 100000 nM
PC-3; read-out: pTGI (converted)
  TGI: 1780 nM
[3]; OVCAR-8
  GI50: 3630 nM
[3]; OVCAR-8, read-out: pLC50 (the source's name) (converted)
  CC50: > 100000 nM
[3]; OVCAR-8, read-out: pTGI (converted)
  TGI: 25100 nM
SR
  GI50: 302 nM
SR; [8]
  CC50: > 100000 nM
SR; read-out: pTGI (converted)
  TGI: 5620 nM
SK-OV-3
  GI50: 339 nM
SK-OV-3; read-out: pTGI (converted)
  TGI: 1290 nM
NCI-H460
  GI50: 380 nM
NCI-H460; [8]
  CC50: 37200 nM
NCI-H460; read-out: pTGI (converted)
  TGI: 2290 nM
[4]; UACC-257
  GI50: 295 nM
[4]; UACC-257, read-out: pTGI (converted)
  TGI: 759 nM
SF-295; read-out: GI50
  GI50: 55 nM
SF-295; read-out: pGI50 (converted)
  GI50: 55 nM
SF-295; [8]
  CC50: 794 nM
SF-295; read-out: pTGI (converted)
  TGI: 224 nM
BT-549
  GI50: 229 nM
BT-549; [8]
  CC50: > 100000 nM
BT-549; read-out: pTGI (converted)
  TGI: 3090 nM
ACHN
  GI50: 575 nM
  LC50 (concentration killing 50% of cells): > 100000 nM
ACHN; read-out: pTGI (converted)
  TGI: 6920 nM
TK-10
  GI50: 1550 nM
  LC50: > 100000 nM
TK-10; read-out: pTGI (converted)
  TGI: 11000 nM
MDA-MB-435
  GI50: 355 nM
MDA-MB-435; [8]
  CC50: > 100000 nM
MDA-MB-435; read-out: pTGI (converted)
  TGI: 2570 nM
RXF 393
  GI50: 24 nM
  LC50: 316 nM
RXF 393; read-out: pTGI (converted)
  TGI: 60.3 nM
HCC 2998
  GI50: 2240 nM
HCC 2998; [8]
  CC50: 49000 nM
HCC 2998; read-out: pTGI (converted)
  TGI: 11200 nM
SK-MEL-2
  GI50: 309 nM
SK-MEL-2; [8]
  CC50: > 100000 nM
SK-MEL-2; read-out: pTGI (converted)
  TGI: 1740 nM
SNB-75
  GI50: 93.3 nM
SNB-75; read-out: pTGI (converted)
  TGI: 468 nM
M14
  GI50: 174 nM
M14; [8]
  CC50: 741 nM
M14; read-out: pTGI (converted)
  TGI: 355 nM
A498
  GI50: 245 nM
A498; read-out: pTGI (converted)
  TGI: 813 nM
HCT-116
  GI50: 537 nM
HCT-116; [8]
  CC50: 6030 nM
HCT-116; read-out: pTGI (converted)
  TGI: 2040 nM
MCF7
  GI50: 389 nM
  LC50: > 100000 nM
MCF7; read-out: pTGI (converted)
  TGI: 2000 nM
786-0
  GI50: 72.4 nM
  LC50 (concentration killing 50% of cells): 3020 nM
786-0; read-out: pTGI (converted)
  TGI: 468 nM
NCI-H226
  GI50: 1740 nM
NCI-H226; [8]
  CC50: 58900 nM
NCI-H226; read-out: pTGI (converted)
  TGI: 7080 nM
NCI-H322M
  GI50: 3550 nM
NCI-H322M; [8]
  CC50: > 100000 nM
NCI-H322M; read-out: pTGI (converted)
  TGI: 37200 nM
[5]; UO-31
  GI50: 186 nM
  LC50: > 100000 nM
[5]; UO-31, read-out: pTGI (converted)
  TGI: 977 nM
SN12C
  GI50: 6170 nM
  LC50: > 100000 nM
SN12C; read-out: pTGI (converted)
  TGI: 51300 nM
[6]; OVCAR-3
  GI50: 1200 nM
[6]; OVCAR-3, read-out: pLC50 (the source's name) (converted)
  CC50: 10000 nM
[6]; OVCAR-3, read-out: pTGI (converted)
  TGI: 3160 nM
SF-268
  GI50: 282 nM
SF-268; [8]
  CC50: 10000 nM
SF-268; read-out: pTGI (converted)
  TGI: 10200 nM
MOLT-4
  GI50: 91.2 nM
MOLT-4; [8]
  CC50: > 100000 nM
MOLT-4; read-out: pTGI (converted)
  TGI: 490 nM
LOX IMVI
  GI50: 389 nM
LOX IMVI; [8]
  CC50: 4470 nM
LOX IMVI; read-out: pTGI (converted)
  TGI: 1480 nM
CCRF-CEM
  GI50: 151 nM
CCRF-CEM; [8]
  CC50: > 100000 nM
HL-60(TB)
  GI50: 138 nM
HL-60(TB); [8]
  CC50: > 100000 nM
HL-60(TB); read-out: pTGI (converted)
  TGI: 1320 nM
MDA-MB-231
  GI50: 851 nM
  LC50: > 100000 nM
MDA-MB-231; read-out: pTGI (converted)
  TGI: 4570 nM
MDA-MB-468
  GI50: 631 nM
  LC50: > 100000 nM
MDA-MB-468; read-out: pTGI (converted)
  TGI: 4470 nM
A549
  GI50: 871 nM
A549; [8]
  CC50: > 100000 nM
A549; read-out: pTGI (converted)
  TGI: 17800 nM
KM12
  GI50: 191 nM
KM12; [8]
  CC50: 3630 nM
KM12; read-out: pTGI (converted)
  TGI: 468 nM
HT-29
  GI50: 288 nM
HT-29; [8]
  CC50: > 100000 nM
HT-29; read-out: pTGI (converted)
  TGI: 1780 nM
[7]; UACC-62
  GI50: 162 nM
[7]; UACC-62, read-out: pLC50 (the source's name) (converted)
  CC50: 955 nM
[7]; UACC-62, read-out: pTGI (converted)
  TGI: 398 nM
U-251
  GI50: 331 nM
U-251; [8]
  CC50: 31600 nM
U-251; read-out: pTGI (converted)
  TGI: 3630 nM

From ChEMBL document CHEMBL3232844, “Synthesis and structure activity relationships of schweinfurthin indoles” (2014)
